According to ChEMBL document CHEMBL4513216, “Probing the Open Global Health Chemical Diversity Library for Multistage-Active Starting Points for Next-Generation Antimalarials” (ACS Infect Dis, 2020):

Assay: Toxicity liver stage against HepG2, at 10uM
Type: cell-based
Design: test concentration 10 uM, cell line HepG2-A16-CD81EGFP
Conditions: human, HepG2-A16-CD81EGFP cells; read-out: INHIBITION
Summary of the method: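 Uninfected HepG2-A16-CD81EGFP cells, 3 × 10^3 per well, 1536-well, plated on prespotted compound at 10 μM final, parasite-free screening media added to match infected plates; puromycin 10 μM positive, DMSO 0.5% negative; run in parallel with 48 h PbLuc assay at 37 °C, 5% CO2; viability by CellTiter-Glo luminescence, normalized to controls.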

SMILES	cytotoxicity at 10 µM
CCS(=O)(=O)c1ccc2oc([C@H]3CCN(Cc4cccnc4)C3)nc2c1	19.7%
O=C1N(C2CCCCC2)C[C@H]2CN(C3CCC3)CCN12	6.44%
COC(=O)[C@@H]1Cc2ncn(C)c2CN1S(=O)(=O)c1cccs1	-6.25%
O=C(NCCC1=CCCCC1)c1[nH]nc2c1CCCC2	-80.4%
CCCN1CCc2nc(SCc3ccc(F)cc3)[nH]c(=O)c2C1	-3.37%
CC(C)N1C[C@@H](CO)[C@H](c2ccccc2)S1(=O)=O	-1.94%
CN(C)C(=O)NC1COC2(CCN(C(=O)c3ccc(Cl)cc3)CC2)C1 (stereo not given)	0.994%
COCC1c2nnn(CC3CC3)c2CCN1C(=O)c1ccncn1 (stereo not given)	-132%
CC1=N[C@@]2(CC[C@@H]3CN(Cc4ccccc4F)C[C@@H]32)C(=O)N1C	3.76%
COCCN1CCC2(CCCN(C(=O)c3ccoc3C)C2)C1=O (stereo not given)	0.369%
c1ccc(N2CCOCC3(CCCN(c4nccs4)C3)C2)nc1 (stereo not given)	-104%
O=c1[nH]nc2nc(N3CCCC3)ccn12	-6.07%
CCCn1c(SCC(N)=O)nnc1-c1csc2c1CCCC2	-1.42%
Cc1cc(C(=O)N2CCCC(c3nc(C)no3)C2)on1 (stereo not given)	6.93%
CCn1ccc(NS(=O)(=O)c2cccc(COC)c2)n1	-5.41%
CN1CCCC1c1ccnc2nccn12 (stereo not given)	6.84%
CSc1nnc(C2CCN(C(=O)N3CCCC3)CC2)n1C(C)C	8.54%
CO[C@H]1CN(Cc2nc3ccccc3n2C)CC[C@@]12CCCO2	2.5%
O=C(Nc1cccnc1N1CCSCC1)c1cc2c(s1)CCCCC2	-3.25%
O=C(Nc1cccc(N2CCCC2)c1)N[C@H](CCO)c1ccccc1	-4.52%
CN(Cc1cccs1)Cc1nnsc1Cl	-5.65%
Cc1ccc(NC(=O)N(C)C)c(C(=O)OCC(=O)NC2CCCC2)c1	-8.03%

SMILES	cytotoxicity at 10 µM
COc1ccc(-c2cnc(CN(CC(N)=O)C3CCCC3)o2)cc1	-7.95%
Cc1nc2n(n1)CC(NCCc1cccs1)CC2 (stereo not given)	-9.77%
O=S(=O)(Cc1ccccc1F)N1CCCC1c1nnc2n1CCCCC2 (stereo not given)	7.17%
CC(NC(=O)COc1ccccc1C(=O)O)c1ccc(F)cc1 (stereo not given)	-1.11%
NC(=O)c1ccc(CN2CCC(N3CCCCC3)CC2)cc1	-7.55%
[O-][S+](Cc1c(F)cccc1Cl)Cc1nnnn1C1CC1 (stereo not given)	0.0902%
Cc1ccc(C(=O)Nc2cccc3c2C(=O)NC3)c(C)n1	0.102%
CN(C)S(=O)(=O)c1cccc(NC(=O)Cc2ccon2)c1	9.48%
Cc1nc(CNCC(C)c2nc3ccccc3o2)cs1 (stereo not given)	14.5%
CC1(C)CCC(C(=O)N2CCCO2)c2ccccc21 (stereo not given)	-0.636%
CCOc1cc(C(=O)N2CC=C(c3ccc(O)cc3)CC2)ccn1	-4.89%
Cc1nc(C2CCCN(c3ncc(Br)cn3)C2)no1 (stereo not given)	-0.598%
Cc1oc(CN(C)C(=O)c2ccc(C(F)(F)F)cc2)cc1C(=O)O	9.08%
Cc1noc(C)c1Cc1nc(N(C)C)no1	9.21%
Cc1cc(C(=O)Nc2nnn[nH]2)ccc1I	-2.08%
CCC(Nc1nnnn1-c1ccccc1)C(=O)Nc1nc(C)cs1 (stereo not given)	-23%
CCC(Nc1nnnn1-c1ccccc1)C(=O)NCc1ccsc1 (stereo not given)	-3.56%
O=S(=O)(CCNCCn1cccn1)c1ccccc1	11.5%
CNC(=O)c1ccccc1NCc1ncnn1C	-0.393%
O=S(=O)(CCC1CCCO1)NCc1ncc(-c2ccccc2)o1 (stereo not given)	3.7%
CCS(=O)(=O)c1ccc2c(c1)N1CCS(=O)(=O)N=C1O2	10.3%
O=S(=O)(Nc1ccccn1)c1cc(Cl)cc2c1OCC2	0.38%

SMILES	cytotoxicity at 10 µM
Cc1cccc(C(C)(C)CNC(=O)CN(C)c2cnccn2)c1	1.79%
CN1CC(C(=O)NCCc2ccc3c(c2)OCO3)CC1=O (stereo not given)	2.55%
CS(=O)(=O)CCCNC1(c2cccc(F)c2)CC1	-3.39%
CNS(=O)(=O)c1cccc(C(C)NCc2cccc(OC)c2)c1 (stereo not given)	-12.3%
Cc1nc(C)n(CC2CCCCN2CCCS(=O)(=O)N(C)C)n1 (stereo not given)	-18.5%
COC(=O)C(C)(C)NC(=O)C1CC(=O)N(C2CCCC2)C1 (stereo not given)	-10.3%
Cc1nc2c(c(=O)n1C)CCN(Cc1cc3cc[nH]c3cn1)CC2	-9.56%
CC(=O)c1cccc(CN2CCCC23CCN(c2ccccn2)CC3)c1	-15.4%
Cc1noc(CN(C)Cc2cnc(N3CCOCC3)nc2)n1	-14%
CCCC1COCCN1Cc1ccc(C(=O)O)cc1 (stereo not given)	-139%
C[C@@H]1CN(Cc2cccnc2)C[C@]1(C)O	-6.1%
COCCCN(C)C(=O)Cn1cccc(OC)c1=O	7.52%
CCn1nc(C)c(C(=O)N2C[C@@H](CN(C)CCOC)[C@@H](CO)C2)c1C	1.35%
Cc1cc(OCC(O)c2nc3c([nH]2)CC(C)(C)CNC3=O)ccc1Cl (stereo not given)	-1.57%
CC(=O)NCc1nc(Cc2cccc(Cl)c2)nn1C1CCN(C)CC1	-1.12%
CN(Cc1ccno1)c1nc(C2CCCC2)nc2c1cnn2C	7.27%
NC1(C(=O)NCCC2CN(Cc3ccco3)CCO2)CCCC1 (stereo not given)	-1.03%
CN(C)C(=O)C1CCCN1C(=O)c1ccc(Cn2ccnc2)o1 (stereo not given)	-0.304%
CC(C)(C)n1ccc(C(=O)N2CCCC(c3ncc[nH]3)C2)c1 (stereo not given)	2.96%
Cc1ccc2nc(CN3CCCC3c3cccnc3)cc(O)c2c1 (stereo not given)	3.16%
CS(=O)(=O)NCc1cc2n(n1)CCCN(Cc1nc3ccccc3[nH]1)C2	-4.55%
CN(C)S(=O)(=O)N1CCN(C(=O)c2ccc3ccn(C)c3c2)CC1	-7.56%

SMILES	cytotoxicity at 10 µM
CC(C)C(=O)NCC(=O)N(C)C1CCCN(CCc2ccccc2)C1 (stereo not given)	-16.9%
Cc1cc(C2CCCN2Cc2ccn(C)c(=O)c2)on1 (stereo not given)	-6.04%
Cc1nc(CN2CCCC(NCc3ccsc3)C2)no1 (stereo not given)	0.504%
c1ccc(CCN2CCN(c3ccc4nncn4n3)CC2)nc1	-7.93%
CC(Cn1cccn1)NC(=O)Nc1nccs1 (stereo not given)	-9.55%
Cc1ncc2c(n1)CCN(C(=O)Cc1c(C)noc1C)C2	-8.55%
O=C(CN1CCCC1Cn1cncn1)NCCOc1cccc(F)c1 (stereo not given)	-3.24%
COc1c(CNCCNC(=O)c2ccco2)c(C)nn1C	-5.92%
O=C1NCCN1C1CCCN(Cc2nnc(-c3ccc(F)cc3)o2)C1 (stereo not given)	-7.69%
CN1CCCC1CNC(=O)CCCOc1ccc(F)cc1 (stereo not given)	-7.67%
COC(=O)CN(C)C1CCc2ccccc21 (stereo not given)	-7.59%
CC(=O)N1CCN(C(=O)CCOc2ccc(C(C)C)cc2)CC1	-6.51%
CCc1nc(C2CCCN(C(=O)CCn3ccccc3=O)C2)no1 (stereo not given)	-12.3%
CCc1nccn1C1CCCN(C(=O)c2csc(NC(C)=O)n2)C1 (stereo not given)	-13%
COc1ccc(CNC2CCC3(CCC(=O)N3)CC2)cc1 (stereo not given)	3.59%
CCOCC1CN(CCOc2ccc(Cl)cc2)Cc2c1cnn2C (stereo not given)	-109%
CN(C)c1ncnc2c1CCN(CC1CCOC1)CC2 (stereo not given)	0.745%
Cc1cccnc1N1CC2(CCN(Cc3cnn(C)c3)C2)C1	-5.99%
c1ccc(CN2CCc3ncnc(-c4ccsc4)c3CC2)nc1	3.91%
